{"source": "PubChem BioAssay AID624466", "about": "(The Scripps Research Institute Molecular Screening Center, 2012)", "note": "The whole screen tested about 360,000 compounds, of which about 5,400 (1.5%) were called active.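 The calls were made as follows: active = inhibition above a per-plate cutoff, the mean inhibition of test compounds on that plate plus 3 SD (cut at about 49% in these data); inactive = the rest.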 The entries come from a sample that favours actives as a whole."}
{"biological_target": "Trace amine-associated receptor 1 (Homo sapiens) (UniProt Q96RJ0)", "sequence (Q96RJ0 whole entry, looked up)": "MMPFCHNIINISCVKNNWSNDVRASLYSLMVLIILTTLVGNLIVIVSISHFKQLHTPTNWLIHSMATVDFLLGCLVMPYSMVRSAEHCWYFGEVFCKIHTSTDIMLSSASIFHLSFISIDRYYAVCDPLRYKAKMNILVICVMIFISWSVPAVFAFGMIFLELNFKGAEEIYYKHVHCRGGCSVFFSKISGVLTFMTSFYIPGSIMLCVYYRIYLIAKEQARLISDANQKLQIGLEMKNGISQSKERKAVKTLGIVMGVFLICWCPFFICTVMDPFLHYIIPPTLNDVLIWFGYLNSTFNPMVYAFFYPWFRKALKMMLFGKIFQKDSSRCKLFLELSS", "test": "human TAAR1 antagonists, primary screen, Fluo-8 calcium fluorescence, CHO RD-HGA16 cells (AID 624466);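 also: 0% = DMSO plus EC80 beta-PEA response and 100% = DMSO alone without agonist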", "details": "CHO RD-HGA16 TAAR1, Fluo-8 calcium fluorescence, antagonist; at 3 µM; active compounds read high", "how_it_was_run": "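Assay system: CHO-derived RD-HGA16 cells stably expressing human TAAR1 plus Gα16. Timing: 140 s kinetic read after compound, 140 s after agonist. Technique: kinetic Fluo-8 calcium fluorescence measurement. Measure: % inhibition of agonist calcium response.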"}
{"smiles": "COC(=O)c1ccc2c(c1)S(=O)(=O)NC2C", "note": "(stereo unspecified)", "inhibition": "4.99% (inactive)"}
{"smiles": "COC(=O)c1ccc2nc(-c3cccc(Br)c3)c(Cc3ccccc3C(F)(F)F)n2c1", "inhibition": "-12.6% (inactive)"}
{"smiles": "C[n+]1ccc(/C=C/c2c[nH]c3ccccc23)cc1", "inhibition": "-4.64% (inactive)"}
{"smiles": "CC1(C)OC(=O)C2=C(C[C@@H](C3CC3)O[C@H]2CCc2cccc(Cl)c2)O1", "inhibition": "-4.58% (inactive)"}
{"smiles": "COC(=O)c1cc(OC)c(OC)cc1NC(=O)CSc1ccc(C)cc1", "inhibition": "-0.75% (inactive)"}
{"smiles": "Fc1ccccc1C(c1nnnn1Cc1ccc2c(c1)OCO2)N1CCN(Cc2ccccc2)CC1", "note": "(stereo unspecified)", "inhibition": "8.62% (inactive)"}
{"smiles": "Cc1cc(SCC(=O)c2ccccc2)nc(SCC(=O)c2ccccc2)n1", "inhibition": "51.6% (active)"}
{"smiles": "Nc1nc2c(ncn2[C@@H]2O[C@H](C(=O)N[C@H](Cc3ccccc3)C(=O)NCC3CCCCC3)[C@@H](O)[C@H]2O)c(=O)[nH]1", "inhibition": "-12.4% (inactive)"}
{"smiles": "O=C(Cn1cncn1)N/N=C/c1c2ccccc2cc2ccccc12", "inhibition": "-12.2% (inactive)"}
{"smiles": "Cc1ccc(S(=O)(=O)N[C@H](CO)C(C)C)cc1", "inhibition": "-9.25% (inactive)"}
{"smiles": "Cc1ccc(NC(=O)Nc2cc(-c3ccccc3)nn2C)cc1Cl", "inhibition": "8.7% (inactive)"}
{"smiles": "CC(=O)Nc1ccc(-c2csc(NC(=O)Nc3ccccc3)n2)cc1", "inhibition": "63.2% (active)"}
{"smiles": "NC(c1ccccc1)c1csc(NC(=O)Nc2cccc(C(F)(F)F)c2)n1", "note": "(stereo unspecified)", "inhibition": "35.6% (inactive)"}
{"smiles": "CCCC(CNC(=O)COC(=O)C1=NNC(=O)CC1)c1ccc(Cl)cc1Cl", "note": "(stereo unspecified)", "inhibition": "-3.84% (inactive)"}
{"smiles": "COCCCNC(=O)C1CC(=O)N(c2ccc(C)cc2)C1", "note": "(stereo unspecified)", "inhibition": "-3.91% (inactive)"}
{"smiles": "O=C(NCCCO)c1cc2c([nH]c3ccccc32)c(-c2ccc(F)cc2)n1", "inhibition": "23.9% (inactive)"}
{"smiles": "COc1ccc2cc(C(=O)NCC3CCCO3)[nH]c2c1", "note": "(stereo unspecified)", "inhibition": "-16.3% (inactive)"}
{"smiles": "O=C(NCC1CCCO1)c1cc2c([nH]c3ccccc32)c(-c2ccc(F)cc2)n1", "note": "(stereo unspecified)", "inhibition": "74.8% (active)"}
{"smiles": "CC(=O)Nc1cccc(-c2cc(NC=O)c3ncc(-c4ccc(F)c(Cl)c4)n3c2)c1", "inhibition": "39% (inactive)"}
{"smiles": "Cc1c(C)n2c(SCC(=O)N3CCCC3)nnc2[nH]c1=O", "inhibition": "-9.03% (inactive)"}
{"smiles": "CN1CCCCC(NC(=O)C(C)(C)C)C1=O", "note": "(stereo unspecified)", "inhibition": "-14% (inactive)"}
{"smiles": "Cc1ccc(/C=C/C(=O)Nc2cc(S(=O)(=O)N3CCCCCC3)ccc2OCC(F)(F)F)o1", "inhibition": "-13.9% (inactive)"}
{"smiles": "Cc1ccc(/C=C/C(=O)Nc2ccc([N+](=O)[O-])c(NC(=O)/C=C/c3ccc(C)o3)c2)o1", "inhibition": "48.8% (active)"}
{"smiles": "COC(=O)/C=C\\C(=O)Nc1cccc([N+](=O)[O-])c1", "inhibition": "-1.13% (inactive)"}
{"smiles": "CC(C(=O)N=Nc1c(O)n(C)c2ccc(Br)cc12)n1cnc2ccccc2c1=O", "note": "(stereo unspecified)", "inhibition": "-6.29% (inactive)"}
{"smiles": "COCc1[nH]nc2c1C(c1ccccc1)N(c1ccccc1)C2=O", "note": "(stereo unspecified)", "inhibition": "-20.8% (inactive)"}
{"smiles": "O=[N+]([O-])c1ccc(N2CCNCC2)cc1NCc1cccnc1", "inhibition": "13.4% (inactive)"}
{"smiles": "COC(=O)c1sccc1NC(=O)c1cc(OC)c(OC)c(OC)c1", "inhibition": "52.3% (active)"}
{"smiles": "COC(=O)c1sccc1NC(=O)CCC1CCCC1", "inhibition": "15.8% (inactive)"}
{"smiles": "COc1ccc(Cc2nnc(NC(=O)c3cc(OC)c(OC)c(OC)c3)s2)cc1OC", "inhibition": "-43.4% (inactive)"}
{"smiles": "CCOC(=O)[C@]12CCC=C1N(Cc1ccco1)C(=O)[C@H](CC(=O)NCc1cccc(C(F)(F)F)c1)C2", "inhibition": "-12.7% (inactive)"}
{"smiles": "c1ccc(CSc2ncnc3c2sc2nc(N4CCOCC4)c4c(c23)CCCC4)cc1", "inhibition": "-16.6% (inactive)"}
{"smiles": "COC(=O)C1=C(C)N(Cc2ccccc2C(F)(F)F)C(=NCC2CC2)NC1c1cccc(Cl)c1", "note": "(stereo unspecified)", "inhibition": "1.62% (inactive)"}
{"smiles": "O=C(Nc1ccc(S(=O)(=O)N2CCCCCC2)cc1)c1c(F)cccc1F", "inhibition": "-11.6% (inactive)"}
{"smiles": "c1ccc(Nc2nc(N3CCOCC3)c3ccccc3n2)cc1", "inhibition": "74.1% (active)"}
{"smiles": "CCCCn1c(SCC(=O)N2CCCC2=O)nc2cc(S(N)(=O)=O)ccc21", "inhibition": "-16.1% (inactive)"}
{"smiles": "COc1ccc2[nH]c(C(=O)N/N=C/c3cc(OC)c(OC)c(OC)c3)cc2c1", "inhibition": "50.5% (active)"}
{"smiles": "COc1ccc(-c2cc(C(=O)N(C)Cc3ccccc3)c3ccccc3n2)cc1", "inhibition": "62.6% (active)"}
{"smiles": "CCOc1ccc(CNC(=O)CCC(=O)N2CCSc3ccccc32)cc1", "inhibition": "-0.53% (inactive)"}
{"smiles": "CCCn1nc(C(=O)Nc2ccc3nc(C)sc3c2)c2ccccc2c1=O", "inhibition": "-20.5% (inactive)"}
{"smiles": "CCCCNC(=O)CCn1nc(-c2ccc(Cl)cc2)ccc1=O", "inhibition": "-14.1% (inactive)"}
{"smiles": "Cc1[nH]c2ccccc2c1CC(=O)Nc1ccc(Nc2cccnc2)c(-c2cccc(Cl)c2)c1", "inhibition": "-0.4% (inactive)"}
{"smiles": "O=C(C[C@H]1CC[C@@H](NC(=O)c2ccncc2)[C@@H](CO)O1)NCC1CC1", "inhibition": "-5.86% (inactive)"}
{"smiles": "COc1ccc(CNC(=O)[C@H](Cc2c[nH]c3ccccc23)NC(C)=O)cc1OC", "inhibition": "-1.22% (inactive)"}
{"smiles": "O=C(CCc1ccccc1)Nc1cccc(-c2nnc(-c3ccco3)o2)c1", "inhibition": "56.8% (active)"}
{"smiles": "COc1ccc(-c2ccc(CN3C(CC(C)C)C(=O)N(Cc4cn(CC5CCCCC5)nn4)CCS3(=O)=O)cc2)cc1", "note": "(stereo unspecified)", "inhibition": "-8.03% (inactive)"}
{"smiles": "CCc1ccc(C2=CC(=O)CC(C)(C)C2=O)cc1", "inhibition": "-8.28% (inactive)"}
{"smiles": "COC(=O)c1cc(S(=O)(=O)Nc2ccc(C)c(F)c2)c[nH]1", "inhibition": "3.38% (inactive)"}
{"smiles": "Nc1ncnc2c1ncn2[C@@H]1O[C@H](C(=O)N[C@@H](CCc2ccccc2)C(=O)NCC(=O)N2CCOCC2)[C@@H](O)[C@H]1O", "inhibition": "8.4% (inactive)"}
{"smiles": "CCC(C(=O)Nc1ccc(C(C)C)cc1)c1ccccc1", "note": "(stereo unspecified)", "inhibition": "83.9% (active)"}
{"smiles": "c1ccc2c(c1)OCC(CNc1ncnc3nc[nH]c13)O2", "note": "(stereo unspecified)", "inhibition": "105% (active)"}
{"smiles": "C=CCC[C@H](Cc1ccc(F)cc1)C(=O)OC[C@H](C)NC(=O)[C@H](CC=C)CC(=O)N(CCO)Cc1ccccc1", "inhibition": "55.4% (active)"}
{"smiles": "O=C1C=C(c2ccc(Cl)cc2)C(=O)N1Nc1ccccc1", "inhibition": "74.6% (active)"}
{"smiles": "CCOCCn1c(-c2ccccc2)nc2ccccc21", "inhibition": "-32.8% (inactive)"}
{"smiles": "CCCOc1ccc(F)cc1-c1cc(C(=O)Nc2ccc(F)cc2)[nH]n1", "inhibition": "15.5% (inactive)"}
{"smiles": "CCS(=O)(=O)Nc1ccc(C2=NN(C(C)=O)C(c3cccs3)C2)cc1", "note": "(stereo unspecified)", "inhibition": "6.89% (inactive)"}
{"smiles": "C[C@H](NC(=O)[C@@H]1CCCN1C(=O)[C@@H]1CCCN1C(=O)c1ccccc1)c1ccccc1", "inhibition": "2.01% (inactive)"}
{"smiles": "CN(C)S(=O)(=O)c1cccc(NC(=O)COC(=O)C2(c3ccccc3F)CCCC2)c1", "inhibition": "62.5% (active)"}
{"smiles": "CCOC(=O)C1CCCN(C(=O)c2cccc(S(=O)(=O)N3CCOCC3)c2)C1", "note": "(stereo unspecified)", "inhibition": "-16.4% (inactive)"}
{"smiles": "c1ccc(CSCCc2ccncc2)cc1", "inhibition": "5.41% (inactive)"}
{"smiles": "CN(C)C(=O)N1CCN(C(=O)[C@@H](Cc2ccccc2)NC(=O)[C@H]2O[C@@H](n3ccc(N)nc3=O)[C@H](O)[C@@H]2O)CC1", "inhibition": "-11.3% (inactive)"}
{"smiles": "O=C(NCc1ccccc1)C1c2ccccc2OCC(=O)N1CCCN1CCOCC1", "note": "(stereo unspecified)", "inhibition": "-17.4% (inactive)"}
{"smiles": "O=C(N[C@H]1CC[C@H](CC(=O)N2CCCCC2)O[C@@H]1CO)c1cccc(F)c1", "inhibition": "4.76% (inactive)"}
{"smiles": "CN1CCN(CCC(=O)N/N=C/C=C2\\N(C)c3ccccc3C2(C)C)CC1", "inhibition": "28.4% (inactive)"}
{"smiles": "O=C(N/C(=C\\c1ccc([N+](=O)[O-])cc1)C(=O)N1CCCCC1)c1ccco1", "inhibition": "9.56% (inactive)"}
{"smiles": "COC(=O)c1c(-c2ccc(OC)cc2)c2c(c3c4cc(OC)ccc4n(S(=O)(=O)c4ccc(F)cc4)c13)C(=O)N(C)C2", "inhibition": "-12.2% (inactive)"}
{"smiles": "CN(C(=O)c1cccc(OC2CCN(S(=O)(=O)N(C)C)CC2)c1)C1CCOC1", "note": "(stereo unspecified)", "inhibition": "-15.9% (inactive)"}
{"smiles": "CN1C(=O)CN2CCc3ccccc3C2c2cc(Cl)ccc21", "note": "(stereo unspecified)", "inhibition": "-4.12% (inactive)"}
{"smiles": "COc1ccccc1N1CCN(C(=O)c2ccc(NC3=NC4CS(=O)(=O)CC4S3)cc2)CC1", "note": "(stereo unspecified)", "inhibition": "-7.44% (inactive)"}
{"smiles": "O=C(C1=C[C@H](c2coc3ccccc3c2=O)C[C@H](OCc2ccc(CO)cc2)O1)N1CCOCC1", "inhibition": "17.7% (inactive)"}
{"smiles": "CC(C)(C)n1ncc2c(=O)n(Cc3ccc(Cl)cc3)cnc21", "inhibition": "18.1% (inactive)"}
{"smiles": "CCCc1nc2ccccc2n1C(C)C(=O)NC(C)(C)C", "note": "(stereo unspecified)", "inhibition": "-0.35% (inactive)"}
{"smiles": "Cc1nc2ccccc2n1C(=O)N1CCOCC1", "inhibition": "12.8% (inactive)"}
{"smiles": "COc1ccc(C(=O)C(OP(=O)(OC)OC)c2ccccc2OC)cc1", "note": "(stereo unspecified)", "inhibition": "-8.05% (inactive)"}
{"smiles": "COc1ccc(-c2nc3cnccn3c2NC2CCCCC2)cc1-c1cccc(Cl)c1", "inhibition": "-50.3% (inactive)"}
{"smiles": "COc1ccc(S(=O)(=O)N2CCC(C(=O)NCCC(=O)NCc3cccc(OC)c3)CC2)cc1", "inhibition": "-10.5% (inactive)"}
{"smiles": "CCC1CCCCN1CCNS(=O)(=O)c1ccc2c(c1)CCN2C(C)=O", "note": "(stereo unspecified)", "inhibition": "-5.09% (inactive)"}
{"smiles": "CN1CCN(C(=O)C2=C[C@H](c3ccc4c(c3)OCO4)C[C@H](OCc3ccc(CO)cc3)O2)CC1", "inhibition": "18.1% (inactive)"}
{"smiles": "COc1cccc(NC(=O)[C@H](Cc2c[nH]c3ccccc23)NC(=O)[C@@H]2Cc3ccccc3CN2)c1", "inhibition": "49.5% (active)"}
{"smiles": "COc1ccccc1NC(=O)/C=C/C(N)=O", "inhibition": "-1.16% (inactive)"}
{"smiles": "COc1ccc(S(=O)(=O)N2CCCC(C(=O)Nc3ccc(NC(=O)c4ccccn4)cc3)C2)cc1", "note": "(stereo unspecified)", "inhibition": "63% (active)"}
{"smiles": "O=C(c1ccc(Cl)cc1)n1cnc2ccccc21", "inhibition": "-8.66% (inactive)"}
{"smiles": "Cc1cccc(C(=O)NCC(=O)OCC(=O)N(C)CC(=O)Nc2ccccc2Cl)c1", "inhibition": "-23.2% (inactive)"}
{"smiles": "COc1ccc(C(=O)OC(C)C(=O)NC2CCCC2)cc1S(=O)(=O)N1CCOCC1", "note": "(stereo unspecified)", "inhibition": "-9.55% (inactive)"}
{"smiles": "C[C@@H]1CN([C@@H](C)CO)S(=O)(=O)c2ccc(C#Cc3cccc(F)c3)cc2O[C@H]1CN(C)S(=O)(=O)c1cn(C)cn1", "inhibition": "68.3% (active)"}
{"smiles": "C=CCn1c(=O)c2ccccc2n2c(SCC(=O)N3CCCc4ccccc43)nnc12", "inhibition": "5.64% (inactive)"}
{"smiles": "COCCNC(=O)C1C(=O)Nc2ccccc2C(=O)N1c1ccc2c(c1)OCCO2", "note": "(stereo unspecified)", "inhibition": "-30.9% (inactive)"}
{"smiles": "CCOC(=O)CNC(=O)N(C)[C@H]1C[C@H]2c3[nH]c4c(-c5ccc6c(c5)OCO6)cccc4c3CCN2C(=O)[C@H]1[C@H](C)O", "inhibition": "12.4% (inactive)"}
{"smiles": "O=C(CN1CCN(S(=O)(=O)c2cccc(Cl)c2)CC1)N1CCCCC1", "inhibition": "6.11% (inactive)"}
{"smiles": "Cc1c(CNCCc2ccccc2)c(C(=O)O)c(C)n1-c1ccccc1", "inhibition": "65.9% (active)"}
{"smiles": "Oc1ccccc1C=NC1CCCCC1N=Cc1ccccc1O", "note": "(stereo unspecified)", "inhibition": "0.73% (inactive)"}
